Assay [1] in a line: Effect on […] cell growth expressed as percent number of colonies compared to contro at a concentration of 20 uM. The format is functional, Mus musculus. In outline: (§1)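 WEHI-3B murine cells grown in methyl cellulose/RPMI colony (clonogenic) assay with compound at a range of concentrations for 5 days in 60-mm dishes. Colonies counted after 5 days and expressed as percentage of untreated control colonies. Mean of three experiments run in triplicate ± SD. IC50 taken from the concentration-response.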

A short description of assay [2]: Compounds were evaluated for antineoplastic activity against […] cells using clonogenic assays. It counts as functional, cell-based. The following applies: Mus musculus. The gist of the method: as §1
A short description of assay [3]: Effect on […] cell growth expressed as percent number of colonies compared to contro at a concentration of 5 uM. The format is functional, Mus musculus. The gist of the method:
as §1

A short description of assay [4]: Effect on […] cell growth expressed as percent number of colonies compared to contro at a concentration of 2.5 uM. The format is functional, Mus musculus. The gist of the method:
as §1

A short description of assay [5]: Effect on […] cell growth expressed as percent number of colonies compared to contro at a concentration of 0.6 uM. The format is functional, cell-based. The settings on record: Mus musculus. The gist of the method: as §1
The nature of assay [6]: Effect on […] cell growth expressed as percent number of colonies compared to contro at a concentration of 10 uM. It counts as functional, Mus musculus. In outline: as §1
A short description of assay [7]: Effect on […] cell growth expressed as percent number of colonies compared to contro at a concentration of 1.2 uM. The format is functional, Mus musculus. The gist of the method:
as §1

A short description of assay [8]: Effect on […] cell growth expressed as percent number of colonies compared to control at a concentration of 5 uM. It counts as functional, Mus musculus. The gist of the method: as §1
Assay [9] can be described thus: Effect on […] cell growth expressed as percent number of colonies compared to control at a concentration of 1.2 uM. It counts as functional, Mus musculus. The gist of the method:
as §1

The nature of assay [10]: Effect on […] cell growth expressed as percent number of colonies compared to control at a concentration of 2.5 uM. It counts as functional, Mus musculus. In outline: as §1
Assay [11] can be described thus: Effect on […] cell growth expressed as percent number of colonies compared to control at a concentration of 20 uM. It counts as functional, Mus musculus. In outline:
as §1

The nature of assay [12]: Compounds were evaluated for antineoplastic activity against […] cells using clonogenic assays. It counts as functional, cell-based. The following applies: Mus musculus. The gist of the method: as §1
Assay [13] in a line: Effect on […] cell growth expressed as percent number of colonies compared to control at a concentration of 10 uM. The format is functional, Mus musculus. The gist of the method: as §1

Values joined by “and” are separate entries in the source; they are usually repeats but may differ in a detail not shown here. Equal entries are not always repeated.

The term IC50 denotes the midpoint of a concentration-inhibition curve. Lower therefore signals higher potency.

As for `CCCCCCCCCCCCCCCCCCOCC(COP(=O)([O-])OCC[N+](C)(C)C)OC` (stereo not drawn) [EDELFOSINE], the Control in [1] is recorded as 30%; in [3], 48%; in [4], 68%; in assay [6], 36%; in assay [7] it was 91%. For the same compound, the IC50 in assay [2] is 2.5 µM. This compound registered a percent of control colonies in assay [5] of 105%.
With `CCCCCCCCCCCCCCCCOC[C@H](CCP(=O)([O-])OCC[N+](C)(C)C)OC`, the Control is 58% and 48% in assay [8]; 95% in [9]; 88% in assay [10]; 32% in assay [11]; 30% in assay [13]. For the same compound, half-maximal inhibition in [12] (IC50) was put at 2.5 µM.

(Values after ChEMBL document CHEMBL1126826, “2'-(Trimethylammonio)ethyl 4-(hexadecyloxy)-3(S)-methoxybutanephosphonate: a novel potent antineoplastic agent” (J Med Chem, 1993).)
